Experimental data collected from several papers.
Each line is one published result; the experiments were not run side by side.

CC1=CC[C@H]2[C@@H]([C@@H]1CC[C@H]1[C@]3(C)CC[C@H](O)C(C)(C)O[C@H]3CC[C@]1(C)O)C(C)(C)CC[C@]2(C)O
IC50 (KB 3-1; cell growth or viability, MTT; 72 h): > 50 µM

c1cnc2ccc(Nc3nc(NC4CC4)c4nc[nH]c4n3)cc2c1
MRT(0-t) (human, plasma; oral, 100 mg/m², patients): 8.1 h

CN(CCC(=O)O)C(=O)c1ccc2c(c1)CC[C@@H]1[C@@H]2CC[C@]2(C)C(c3cncc(F)c3)=CC[C@@H]12
IC50 (UDP-glucuronosyltransferase 1A1 (UGT1A1, Homo sapiens, UniProt P22309); enzyme activity, inhibitor; human, liver microsomes): 4.1 µM

CC(C)Oc1cccc(-c2cnc(N3CCC(C(N)=O)CC3)s2)c1
concentration (male Swiss mouse, plasma; oral, 30 mg/kg, 1 h, single dose): 439 ng/mL

CC(C)(C)c1ccc(O)c(CN(Cc2cc(C(C)(C)C)ccc2O)C2CCC(NC(N)=O)CC2)c1 (stereo not shown)
half-life (male C57BL/6 mouse, plasma; intraperitoneal, 5 mg/kg, single dose): 2.4 h

CC(C)(O)c1ccccc1-c1ccc2[nH]c(/C=C/c3ccc(C(F)(F)F)cc3)nc2c1
MRT (male human, plasma; oral, 15 mg, single dose, fasted, healthy volunteers): 84 h

COc1ccc(S(=O)(=O)ON=C2C=C(C)C(=O)C(C)=C2)cc1
CC50 (HMEC; cell growth or viability): > 15.5 µM

CC(C)CN(C[C@@H](O)[C@H](Cc1ccccc1)NC(=O)O[C@H]1CO[C@H]2OCC[C@H]21)S(=O)(=O)c1ccc(N)cc1
concentration (BALB/c mouse, plasma; intravenous, 2.5 mg/kg, 1 h): 53 ng/mL

CC(C)(Nc1nc(-c2ccccn2)nc2ccccc12)c1ccccn1
concentration (female BALB/c mouse, plasma; oral, 50 mg/kg, 15 min): 3640 ng/mL

CC(C)=CCC[C@@]1(C)C(CC[C@H]2[C@]3(C)CC[C@H](O)C(C)(C)O[C@H]3CC[C@@]2(C)O)=C(C)CC[C@H]1O
IC50 (KB 3-1; cell growth or viability, MTT; 72 h): > 50 µM
